Laboratory results taken from ChEMBL document CHEMBL1125774, “3-Methyl-2H-1-benzopyran potassium channel activators” (J Med Chem, 1991).

species: Oryctolagus cuniculus; assay: Compound measured for hyperpolarization of smooth muscle cells of the rabbit main pulmonary artery at concentration 4 uM.; format: functional; conditions: in the assay text read “10 uM” for “4 uM”
How it was run: (§1)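 Rabbit main pulmonary artery strips; intracellular glass microelectrode recording of smooth muscle membrane potential after 60 min equilibration. Baseline taken as potential reached with 1 µM noradrenaline. Bath medium exchanged for solutions of increasing compound concentration. At least four cells measured per concentration. Value is hyperpolarization (ΔmV) at the stated concentration, averaged over two preparations.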

Compound | Delta mV
CC1(C)Oc2ccc(C#N)cc2[C@@H](N2CCCC2=O)[C@]1(C)O | 23

species: Oryctolagus cuniculus; assay: Compound measured for hyperpolarization of smooth muscle cells of the rabbit main pulmonary artery at concentration 10 uM.; format: functional; conditions: not given; how it was run: as §1

Compound | Delta mV
CC1(C)Oc2ccc([N+](=O)[O-])cc2[C@@H](n2ccccc2=O)[C@]1(C)O | 22

species: Oryctolagus cuniculus; assay: Compound measured for hyperpolarization of smooth muscle cells of the rabbit main pulmonary artery at concentration 100 uM.; format: functional; conditions: not given; how it was run: as §1

Compound | Delta mV
CC1(C)Oc2ccc(C#N)cc2[C@@H](n2ccccc2=O)[C@]1(C)O | 19
CC1(C)Oc2ccc(C#N)cc2[C@H](Oc2ccc(=O)[nH]n2)[C@@]1(C)O | 20
CC1(C)Oc2ccc(C#N)cc2[C@@H](Oc2ccc(=O)[nH]n2)[C@@]1(O)Cc1ccccc1 | 6
CC1(C)Oc2ccc(C#N)cc2[C@@H](On2ccccc2=O)[C@]1(C)O | 21
CC1(C)Oc2ccc(C#N)cc2[C@@H](Oc2ccccn2)[C@]1(C)O | 25
CC1(C)Oc2ccc(C#N)cc2[C@]2(n3ccccc3=O)O[C@]12C | 10
CC1(C)Oc2ccc(C#N)cc2[C@@H](Nn2ccccc2=O)[C@]1(C)O | 12
CC1(C)Oc2ccc(C#N)cc2[C@@H](n2nc(N)ccc2=O)[C@]1(C)O | 13
C[C@]1(O)[C@H](n2ccccc2=O)c2cc(C#N)ccc2OC12CCCCC2 | 3
CCOC[C@]1(O)[C@H](Oc2ccc(=O)[nH]n2)c2cc(C#N)ccc2OC1(C)C | 12
CC1(C)Oc2ccc(C#N)cc2[C@@H](Oc2ccc(=O)[nH]n2)[C@@]1(O)COCc1ccccc1 | 16
C[C@]1(O)[C@H](Oc2ccc(=O)[nH]n2)c2cc(C#N)ccc2OC12CCCCC2 | 26
CC1=C(n2ccccc2=O)c2cc(C#N)ccc2OC1(C)C | 29
CC1=C(N2CCCC2=O)c2cc(C#N)ccc2OC1(C)C | 29

species: Sus scrofa; assay: Relaxing effect determined by measuring inhibition of acetylcholine-induced contractions in pig coronary arteries.; format: functional; conditions: not given
How it was run: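 Pig coronary artery rings from slaughterhouse hearts, resting tension 2 g, isometric force recording. Control acetylcholine contraction repeated every 45 min for three or four cycles, with the last cycle as predrug value. Rising compound concentrations added 30 min before agonist; a solvent ring served as time control.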

Compound | IC50 [µM]
C[C@H]1[C@H](n2ccccc2=O)c2cc(C#N)ccc2OC1(C)C | > 100
CC1(C)Oc2ccc(C#N)cc2[C@@H](Oc2ccc(=O)[nH]n2)[C@@]1(O)Cc1ccccc1 | > 100
CC1(C)Oc2ccc(C#N)cc2[C@]2(n3ccccc3=O)O[C@]12C | > 100
CC1(C)Oc2ccc([N+](=O)[O-])cc2[C@@H](n2ccccc2=O)[C@]1(C)O | 20
C[C@]1(O)[C@H](n2ccccc2=O)c2cc(C#N)ccc2OC12CCCCC2 | 20
CC1(C)Oc2ccc(C#N)cc2[C@@H](N2CCCC2=O)[C@]1(C)O | 4
CC1(C)Oc2ccc(C#N)cc2[C@@H](Oc2ccc(=O)[nH]n2)[C@@]1(O)COCc1ccccc1 | > 100
C[C@]1(O)[C@H](Oc2ccc(=O)[nH]n2)c2cc(C#N)ccc2OC12CCCCC2 | 80
CC1=C(n2ccccc2=O)c2cc(C#N)ccc2OC1(C)C | 5
Cn1nc(O[C@@H]2c3cc(C#N)ccc3OC(C)(C)[C@H]2O)ccc1=O | 0.05
CC1=C(N2CCCC2=O)c2cc(C#N)ccc2OC1(C)C | > 100
CC1(C)C=C(n2ccccc2=O)c2cc(C#N)ccc2O1 [BIMAKALIM] | 0.05
CC1(C)Oc2ccc(C#N)cc2C(N2CCCC2=O)C1O (stereo unspecified) [CROMAKALIM] | 0.7

The next lines start with the values.

IC50 [µM] | Compound
> 100 | CC1(C)Oc2ccc(C#N)cc2[C@@H](n2ccccc2=O)[C@]1(C)O
0.006 | CC1(C)Oc2ccc(C#N)cc2[C@@H](Oc2ccc(=O)[nH]n2)[C@]1(C)O
> 100 | CC1(C)Oc2ccc(C#N)cc2[C@@H](On2ccccc2=O)[C@]1(C)O
6 | CC1(C)Oc2ccc(C#N)cc2[C@@H](Oc2ccccn2)[C@]1(C)O
0.004 | CC1(C)Oc2ccc(C#N)cc2[C@@H](Oc2ccnc(O)c2)[C@]1(C)O
> 100 | CC1(C)Oc2ccc(C#N)cc2[C@@H](Nn2ccccc2=O)[C@]1(C)O
40 | CC1(C)Oc2ccc(C#N)cc2[C@@H](n2nc(N)ccc2=O)[C@]1(C)O
50 | CCOC[C@]1(O)[C@H](Oc2ccc(=O)[nH]n2)c2cc(C#N)ccc2OC1(C)C
0.007 | CCn1nc(O[C@@H]2c3cc(C#N)ccc3OC(C)(C)[C@@]2(C)O)ccc1=O
0.7 | CC1(C)Oc2ccc(C#N)cc2[C@@H](Oc2ccc(=O)[nH]n2)[C@@]1(O)CO
0.02 | CC1(C)Oc2ccc(C#N)cc2[C@@H](OC2=CC(=O)CC2)[C@]1(C)O
0.02 | CC1(C)Oc2ccc([N+](=O)[O-])cc2[C@@H](Oc2ccc(=O)[nH]n2)[C@]1(C)O
0.03 | Cn1nc(O[C@@H]2c3cc(C#N)ccc3OC(C)(C)[C@@]2(C)O)ccc1=O
0.02 | Cn1nc(N[C@@H]2c3cc(C#N)ccc3OC(C)(C)[C@@]2(C)O)ccc1=O

species: Oryctolagus cuniculus; assay: Compound measured for hyperpolarization of smooth muscle cells of the rabbit main pulmonary artery at concentration 3 uM.; format: functional; conditions: not given; how it was run: as §1

Compound | Delta mV
CC1(C)Oc2ccc(C#N)cc2[C@@H](Oc2ccc(=O)[nH]n2)[C@@]1(O)CO | 32
CC1(C)Oc2ccc(C#N)cc2C(N2CCCC2=O)C1O (stereo unspecified) [CROMAKALIM] | 28

species: Oryctolagus cuniculus; assay: Compound measured for hyperpolarization of smooth muscle cells of the rabbit main pulmonary artery at concentration 0.1 uM.; format: functional; conditions: not given; how it was run: as §1

Compound | Delta mV
CC1(C)Oc2ccc(C#N)cc2[C@@H](Oc2ccc(=O)[nH]n2)[C@]1(C)O | 29
CC1(C)Oc2ccc(C#N)cc2[C@@H](Oc2ccnc(O)c2)[C@]1(C)O | 35
CCn1nc(O[C@@H]2c3cc(C#N)ccc3OC(C)(C)[C@@]2(C)O)ccc1=O | 22
CC1(C)Oc2ccc([N+](=O)[O-])cc2[C@@H](Oc2ccc(=O)[nH]n2)[C@]1(C)O | 24
Cn1nc(O[C@@H]2c3cc(C#N)ccc3OC(C)(C)[C@@]2(C)O)ccc1=O | 24
Cn1nc(N[C@@H]2c3cc(C#N)ccc3OC(C)(C)[C@@]2(C)O)ccc1=O | 34
Cn1nc(O[C@@H]2c3cc(C#N)ccc3OC(C)(C)[C@H]2O)ccc1=O | 29
CC1(C)C=C(n2ccccc2=O)c2cc(C#N)ccc2O1 [BIMAKALIM] | 23

species: Oryctolagus cuniculus; assay: Compound measured for hyperpolarization of smooth muscle cells of the rabbit main pulmonary artery at concentration 1 uM.; format: functional; conditions: not given; how it was run: as §1

Compound | Delta mV
C[C@H]1[C@H](n2ccccc2=O)c2cc(C#N)ccc2OC1(C)C | 10
CC1(C)Oc2ccc(C#N)cc2[C@@H](OC2=CC(=O)CC2)[C@]1(C)O | 25
CC1(C)Oc2ccc(C#N)cc2[C@@H](n2ccccc2=O)[C@@H]1O | 34

species: Oryctolagus cuniculus; assay: Relaxing effect by measuring inhibition of noradrenaline-induced contractions in rabbit main pulmonary arteries; format: functional; conditions: not given
How it was run: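 Rabbit pulmonary artery rings 5 mm wide, resting tension 2 g, equilibrated 60–90 min, isometric force recording. Rings contracted with 0.7-1 µM noradrenaline (about 80% of maximal response). Once force was stable, compound added cumulatively in 0.5 log increments. IC50 (50% inhibition) determined graphically for each experiment and reported as geometric mean with 95% confidence limits.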

IC50 [µM] | Compound
0.002 | CC1(C)Oc2ccc(C#N)cc2[C@@H](Oc2ccc(=O)[nH]n2)[C@]1(C)O
0.174 | CC1(C)Oc2ccc(C#N)cc2[C@@H](n2ccccc2=O)[C@@H]1O
0.026 | Cn1nc(O[C@@H]2c3cc(C#N)ccc3OC(C)(C)[C@H]2O)ccc1=O
0.057 | CC1(C)C=C(n2ccccc2=O)c2cc(C#N)ccc2O1 [BIMAKALIM]
0.42 | CC1(C)Oc2ccc(C#N)cc2C(N2CCCC2=O)C1O (stereo unspecified) [CROMAKALIM]

species: Oryctolagus cuniculus; assay: Drug concentration required to induce half maximal hyperpolarization in rabbit main pulmonary arteries; format: functional; conditions: not given
How it was run: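 Rabbit main pulmonary artery strips, 60 min equilibration, predepolarized with 1 µM noradrenaline. Membrane potential recorded intracellularly with glass microelectrodes in at least four cells per concentration while compound concentration was raised by bath exchange. EC50 is the concentration giving half-maximal hyperpolarization, taken from concentration/response curves.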

EC50 [µM] | Compound
0.003 | CC1(C)Oc2ccc(C#N)cc2[C@@H](Oc2ccc(=O)[nH]n2)[C@]1(C)O
0.105 | CC1(C)Oc2ccc(C#N)cc2[C@@H](n2ccccc2=O)[C@@H]1O
0.011 | Cn1nc(O[C@@H]2c3cc(C#N)ccc3OC(C)(C)[C@H]2O)ccc1=O
0.027 | CC1(C)C=C(n2ccccc2=O)c2cc(C#N)ccc2O1 [BIMAKALIM]
0.263 | CC1(C)Oc2ccc(C#N)cc2C(N2CCCC2=O)C1O (stereo unspecified) [CROMAKALIM]
